Assay results pooled from the literature.
Compare with care: the assays were run in different laboratories.
Target: G protein-coupled receptor kinase 3 (GRK3, Homo sapiens, UniProt P35626)
Sequence (P35626 1-688, as in one of the studies): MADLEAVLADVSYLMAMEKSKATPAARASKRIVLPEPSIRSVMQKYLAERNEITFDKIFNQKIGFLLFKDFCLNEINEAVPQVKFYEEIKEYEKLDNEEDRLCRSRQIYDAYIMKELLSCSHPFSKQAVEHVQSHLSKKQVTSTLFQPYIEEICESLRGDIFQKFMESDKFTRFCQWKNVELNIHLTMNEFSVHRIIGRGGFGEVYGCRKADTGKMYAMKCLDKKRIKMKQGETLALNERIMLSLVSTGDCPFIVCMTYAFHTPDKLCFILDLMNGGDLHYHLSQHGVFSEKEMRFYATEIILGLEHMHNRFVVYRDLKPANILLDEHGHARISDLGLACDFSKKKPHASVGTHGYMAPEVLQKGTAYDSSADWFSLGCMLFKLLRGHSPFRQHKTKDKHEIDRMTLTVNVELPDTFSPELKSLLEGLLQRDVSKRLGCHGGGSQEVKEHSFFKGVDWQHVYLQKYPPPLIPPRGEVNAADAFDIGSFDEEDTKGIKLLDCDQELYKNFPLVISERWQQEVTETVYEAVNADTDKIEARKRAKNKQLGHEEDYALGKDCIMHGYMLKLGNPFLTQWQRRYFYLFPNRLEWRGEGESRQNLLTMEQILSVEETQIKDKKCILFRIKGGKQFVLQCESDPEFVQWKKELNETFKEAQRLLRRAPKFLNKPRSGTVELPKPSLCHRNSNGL

O=C(NCCCN1CCOCC1)c1ccc(Nc2ncc(Cl)c(-c3ccc(Cl)s3)n2)cc1 — remaining binding (binding; competition with immobilised ligand; 1 µM): 51%
O=C(Nc1ccc(Oc2ccc(F)cc2)cc1)N1CCc2ncccc2[C@H]1c1ccc(F)cc1 — remaining binding (cell-free assay; competition with immobilised ligand; 1 µM): 95%
CN(c1nccc(-c2cnn3ncccc23)n1)C1CC1 — remaining binding (binding; 1 µM): 100%
COc1ncc2cc3ccccc3nc2c1C#N — remaining binding (cell-free assay; competition with immobilised ligand; 5 µM): 53%
COc1cnc(Nc2cccc(S(N)(=O)=O)c2)nc1N1CCN(c2ccccc2)C(=O)C1 — remaining binding (binding; competition with immobilised ligand; 1 µM): 70%
CN(C)C(=O)Cn1cc(-c2nc([C@@](C)(c3ccc(-c4cnc(N)nc4)cc3)C3CC3)no2)cn1 — remaining binding (cell-free assay; competition with immobilised ligand; 1 µM): 86%
C[C@H]1CCN(c2nccc(-c3cnn4ncccc34)n2)C1 — remaining binding (binding; 1 µM): 33%
Cc1cnc(Nc2ccc(C(=O)N3CCC(N4CCCC4)CC3)cc2)nc1-c1cc2ccccc2s1 — remaining binding (binding; competition with immobilised ligand; 1 µM): 73%
O=C(Nc1c[nH]nc1C(=O)NC1CCNCC1)c1cc(F)cc(F)c1 — remaining binding (binding; competition with immobilised ligand; 1 µM): 82%
O=C(c1ccc(Nc2ncc(Cl)c(-c3cc4ccccc4s3)n2)cc1)N1CCC(N2CCCC2)CC1 — remaining binding (binding; competition with immobilised ligand; 1 µM): 63%
C=CC(=O)N1CCC(C(=O)NCC(=O)N2CCN(c3nc(-c4cnc(N)nc4C(F)F)nc(N4CCOCC4)n3)CC2)CC1 — remaining binding (binding; competition with immobilised ligand; 1 µM): 100%
COc1ccc2c(c1)O[C@H](c1ccc(OC)c(OC)c1)C[C@@H]2NC(=O)C1(c2ccc3c(c2)OC(F)(F)O3)CC1 — remaining binding (cell-free assay; competition with immobilised ligand; 1 µM): 100%
CC1CCCN1c1nccc(-c2cnn3ncccc23)n1 (centres unmarked) — remaining binding (binding; 1 µM): 100%
FC(F)(F)Oc1cccc(-c2cnc3ccc(-c4ccncc4)nn23)c1 — remaining binding (cell-free assay; competition with immobilised ligand; 5 µM): 99%
F[C@@H]1CCN(c2nccc(-c3cnn4ncccc34)n2)C1 — remaining binding (binding; 1 µM): 13%
O=C(O)[C@@H]1[C@@H](Cn2nnc3ccccc3c2=O)CC[C@H]1C(=O)c1ccc(OCCC2CCOCC2)cc1 — remaining binding (cell-free assay; competition with immobilised ligand; 1 µM): 100%
N[C@H]1CCN(c2nccc(-c3cnn4ncccc34)n2)C1 — remaining binding (binding; 1 µM): 66%
C[C@H](c1ccnc(Nc2nc3ccc(-c4cc(N(C)C)ncn4)cc3[nH]2)c1)N1CCN(C(=O)CC(F)(F)F)CC1 — remaining binding (cell-free assay; competition with immobilised ligand; 0.1 µM): 100%
CN(C)c1ncc(F)c(-c2cnn3ncccc23)n1 — remaining binding (binding; 1 µM): 100%
FC(F)(F)c1ccc2c(c1)nc(-c1cccnc1)n2C1CC1 — remaining binding (cell-free assay; competition with immobilised ligand; 1 µM): 76%
